Assay results reported in ChEMBL document CHEMBL4819032, “Structure-based design of highly selective 2,4,5-trisubstituted pyrimidine CDK9 inhibitors as anti-cancer agents” (Eur J Med Chem, 2021).
Activity calls are given as the source filed them. The calls are words filed in the database; no cut-off is given here.

How the values were obtained:
[1] = Growth inhibition of patient derived CLL cells after 48 hrs by annexin V-FITC staining based flow cytometric analysis; type: functional; settings: Homo sapiens, CLL-CII
Summary of the method: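 Freshly isolated primary CLL cells (10⁶/mL) in RPMI with 10% foetal calf serum, L-glutamine, penicillin and streptomycin, 37 °C, 5% CO₂, exposed to inhibitor for 48 h. Cells labelled with CD19-APC and annexin V-FITC; apoptosis quantified by flow cytometry in CD19+ cells. LD50 is the concentration killing 50% of CLL cells.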

Homo sapiens [2] = organism: Homo sapiens; assay: Selectivity index, ratio of Ki for inhibition of recombinant human full length […]
Homo sapiens [3] = organism: Homo sapiens; assay: Selectivity index, ratio of Ki for inhibition of recombinant human full length CDK9/Cyclin T1 to Ki for inhibition of recombinant human full length CDK7/Cyclin H
[4] = tested on: Aurora kinase A (Homo sapiens), O14965 [UNDEFINED MUTATION]; assay: Inhibition of recombinant human full length Aurora-A I31F mutant using LRRASLG as substrate incubated for 40 mins by scintillation counting method
Sequence of Aurora kinase A (Homo sapiens), O14965 [UNDEFINED MUTATION] (O14965 whole entry, looked up, stated change not applied): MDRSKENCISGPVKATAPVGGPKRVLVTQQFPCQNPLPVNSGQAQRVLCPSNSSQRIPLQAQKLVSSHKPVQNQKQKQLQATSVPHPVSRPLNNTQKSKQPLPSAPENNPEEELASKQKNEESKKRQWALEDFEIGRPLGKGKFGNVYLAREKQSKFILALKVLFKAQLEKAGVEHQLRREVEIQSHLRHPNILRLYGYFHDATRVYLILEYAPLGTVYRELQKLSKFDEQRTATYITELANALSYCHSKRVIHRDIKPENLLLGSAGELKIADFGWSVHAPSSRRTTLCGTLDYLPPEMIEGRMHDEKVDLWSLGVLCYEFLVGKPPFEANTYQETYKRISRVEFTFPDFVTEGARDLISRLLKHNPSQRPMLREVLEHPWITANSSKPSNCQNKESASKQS
Summary of the method: (§1)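 The 60-kinase diversity panel was run as a radiometric assay with ATP at each kinase's Km(app). Compound was tested at one fixed concentration across all kinases.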

[5] = target: Mitogen-activated protein kinase kinase kinase 9 (Homo sapiens) (UniProt P80192); assay: Inhibition of recombinant human full length MLK1 (134 to 414 residues)using casein as substrate incubated for 40 mins by scintillation counting method; summary of the method: as §1
Sequence of Mitogen-activated protein kinase kinase kinase 9 (Homo sapiens) (P80192 whole entry, looked up, the tested form may be a part): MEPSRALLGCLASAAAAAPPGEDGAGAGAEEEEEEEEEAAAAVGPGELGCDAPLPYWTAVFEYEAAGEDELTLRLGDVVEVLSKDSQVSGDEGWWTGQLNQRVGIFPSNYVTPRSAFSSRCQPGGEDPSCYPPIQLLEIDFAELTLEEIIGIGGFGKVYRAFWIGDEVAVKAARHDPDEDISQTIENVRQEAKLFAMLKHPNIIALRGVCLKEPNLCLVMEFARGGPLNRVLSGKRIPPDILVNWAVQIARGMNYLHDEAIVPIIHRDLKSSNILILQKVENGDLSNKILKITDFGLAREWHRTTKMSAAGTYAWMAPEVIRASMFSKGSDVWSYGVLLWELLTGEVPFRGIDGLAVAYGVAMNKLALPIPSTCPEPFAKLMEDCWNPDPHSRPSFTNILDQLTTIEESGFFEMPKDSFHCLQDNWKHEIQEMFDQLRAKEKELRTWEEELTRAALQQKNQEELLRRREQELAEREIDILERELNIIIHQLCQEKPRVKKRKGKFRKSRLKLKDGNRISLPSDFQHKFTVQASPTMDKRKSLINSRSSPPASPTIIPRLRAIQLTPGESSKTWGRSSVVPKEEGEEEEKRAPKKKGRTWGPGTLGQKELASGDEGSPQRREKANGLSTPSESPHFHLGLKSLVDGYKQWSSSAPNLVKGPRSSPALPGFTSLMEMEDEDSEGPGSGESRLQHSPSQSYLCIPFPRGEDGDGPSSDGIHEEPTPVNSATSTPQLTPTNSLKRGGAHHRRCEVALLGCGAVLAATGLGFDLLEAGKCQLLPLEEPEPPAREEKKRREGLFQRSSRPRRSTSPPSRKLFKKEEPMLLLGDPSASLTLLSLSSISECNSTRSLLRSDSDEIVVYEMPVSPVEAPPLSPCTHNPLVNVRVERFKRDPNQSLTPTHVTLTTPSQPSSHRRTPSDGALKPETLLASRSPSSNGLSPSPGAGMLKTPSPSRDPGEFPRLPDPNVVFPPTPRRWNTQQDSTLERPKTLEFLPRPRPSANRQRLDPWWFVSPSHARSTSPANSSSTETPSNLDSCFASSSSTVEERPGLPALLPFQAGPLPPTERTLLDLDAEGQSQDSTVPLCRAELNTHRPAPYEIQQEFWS

HT-29 = assay: Growth inhibition of human HT-29 cells after 48 hrs by MTT assay; type: functional
MDA-MB-468 = assay: Growth inhibition of human MDA-MB-468 cells after 48 hrs by MTT assay; type: functional
MIA PaCa-2 = assay: Growth inhibition of human MIA PaCa-2 cells after 48 hrs by MTT assay; type: functional
A2780 [6] = assay: Induction of apoptosis in human A2780 cells assessed as viable cells at 0.5 uM after 24 hrs by Annexin V-FITC/PI staining based flow cytometric analysis (reference value: 92%); type: functional; settings: read-out: Activity
Summary of the method: (§2)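 A2780 cells cultured 24 h in medium alone or with varying inhibitor concentrations, then stained with FITC-annexin V/PI per kit protocol and analysed by flow cytometry. Run in triplicate and repeated at least twice; significance by one-way ANOVA, p < 0.01.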

A2780 [7] = assay: Induction of apoptosis in human A2780 cells assessed as early apoptotic cells at 0.5 uM after 24 hrs by Annexin V-FITC/PI staining based flow cytometric analysis (reference value: 1.6%); type: functional; summary of the method: as §2
A2780 [8] = assay: Induction of apoptosis in human A2780 cells assessed as necrotic cells at 0.5 uM after 24 hrs by Annexin V-FITC/PI staining based flow cytometric analysis (reference value: 3.6%); type: functional; summary of the method: as §2
A2780 [9] = assay: Induction of apoptosis in human A2780 cells assessed as viable cells at 1 uM after 24 hrs by Annexin V-FITC/PI staining based flow cytometric analysis (reference value: 92%); type: functional; settings: read-out: Activity; summary of the method: as §2
A2780 [10] = assay: Induction of apoptosis in human A2780 cells assessed as late apoptotic cells at 1 uM after 24 hrs by Annexin V-FITC/PI staining based flow cytometric analysis (reference value: 2.8%); type: functional; summary of the method: as §2
A2780 [11] = assay: Induction of apoptosis in human A2780 cells assessed as viable cells at 2 uM after 24 hrs by Annexin V-FITC/PI staining based flow cytometric analysis (reference value: 92%); type: functional; settings: read-out: Activity; summary of the method: as §2
A2780 [12] = assay: Induction of apoptosis in human A2780 cells assessed as late apoptotic cells at 2 uM after 24 hrs by Annexin V-FITC/PI staining based flow cytometric analysis (reference value: 2.8%); type: functional; summary of the method: as §2
A2780 [13] = assay: Induction of apoptosis in human A2780 cells assessed as necrotic cells at 2 uM after 24 hrs by Annexin V-FITC/PI staining based flow cytometric analysis (reference value: 3.6%); type: functional; summary of the method: as §2
A2780 [14] = assay: Induction of apoptosis in human A2780 cells assessed as early apoptotic cells at 5 uM after 24 hrs by Annexin V-FITC/PI staining based flow cytometric analysis (reference value: 1.6%); type: functional; summary of the method: as §2
A2780 [15] = assay: Induction of cell cycle arrest in human A2780 cells assessed as accumulation at pre-G1 phase at 0.5 uM after 24 hrs by propidium iodide staining based flow cytometric analysis (reference value: 1.2%); type: functional
A2780 [16] = assay: Induction of cell cycle arrest in human A2780 cells assessed as accumulation at pre-G1 phase at 1 uM after 24 hrs by propidium iodide staining based flow cytometric analysis (reference value: 1.2%); type: functional
A2780 [17] = assay: Induction of cell cycle arrest in human A2780 cells assessed as accumulation at G1/G0 phase at 1 uM after 24 hrs by propidium iodide staining based flow cytometric analysis (reference value: 56.7%); type: functional
Summary of the method: (§3)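 4 × 10⁵ A2780 cells cultured 24 h in medium alone or with varying inhibitor concentrations, harvested into hypotonic fluorochrome solution (0.1% sodium citrate, 0.1% Triton X-100, propidium iodide, 100 ug/ml RNase A), and DNA content analysed by flow cytometry. Representative of three independent experiments.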

A2780 [18] = assay: Induction of cell cycle arrest in human A2780 cells assessed as accumulation at pre-G1 phase at 2 uM after 24 hrs by propidium iodide staining based flow cytometric analysis (reference value: 1.2%); type: functional
A2780 [19] = assay: Induction of cell cycle arrest in human A2780 cells assessed as accumulation at G2/M phase at 2 uM after 24 hrs by propidium iodide staining based flow cytometric analysis (reference value: 21.6%); type: functional; summary of the method: as §3
A2780 [20] = assay: Induction of cell cycle arrest in human A2780 cells assessed as accumulation at S phase at 5 uM after 24 hrs by propidium iodide staining based flow cytometric analysis (reference value: 20%); type: functional; summary of the method: as §3
A2780 [21] = assay: Induction of cell cycle arrest in human A2780 cells assessed as accumulation at G2/M phase at 5 uM after 24 hrs by propidium iodide staining based flow cytometric analysis (reference value: 21.6%); type: functional; summary of the method: as §3
[22] = target: Cyclin-dependent kinase 9 (Homo sapiens) (UniProt P50750); assay: Inhibition of CDK9 in human A2780 cells assessed as reduction in RNAP2 phosphorylation at ser2 residues after 24 hrs by Western blot analysis; type: cell-based; settings: dose 0.5-5 µM
Sequence of Cyclin-dependent kinase 9 (Homo sapiens) (P50750 whole entry): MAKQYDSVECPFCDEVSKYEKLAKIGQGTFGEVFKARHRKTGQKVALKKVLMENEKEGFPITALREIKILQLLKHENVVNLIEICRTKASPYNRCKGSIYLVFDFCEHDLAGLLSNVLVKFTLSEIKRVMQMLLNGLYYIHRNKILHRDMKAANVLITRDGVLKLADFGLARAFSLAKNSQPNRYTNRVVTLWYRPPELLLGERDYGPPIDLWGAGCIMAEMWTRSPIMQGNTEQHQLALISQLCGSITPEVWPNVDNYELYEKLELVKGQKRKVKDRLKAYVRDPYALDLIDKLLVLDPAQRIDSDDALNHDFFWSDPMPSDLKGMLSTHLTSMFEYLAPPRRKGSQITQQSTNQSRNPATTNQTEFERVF

A2780 [23] = assay: Induction of apoptosis in human A2780 cells assessed as reduction in Mcl-1 protein expression after 24 hrs by Western blot analysis; type: functional, cell-based; settings: dose 0.5-5 µM
Summary of the method: (§4)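 A2780 cells treated for 24 h over a concentration series, then lysates analysed by Western blotting.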

A2780 [24] = assay: Induction of apoptosis in human A2780 cells assessed as reduction in XIAP protein expression after 24 hrs by Western blot analysis; type: functional, cell-based; settings: dose 0.5-5 µM; summary of the method: as §4
A2780 [25] = assay: Induction of apoptosis in human A2780 cells assessed as increase in p21 protein expression at 0.5 to 5 uM after 24 hrs by Western blot analysis; type: functional, cell-based; settings: dose 0.5-5 µM; summary of the method: as §4
HCT-116 [26] = assay: Induction of apoptosis in human HCT-116 cells assessed as reduction in Mcl-1 protein expression at 5 uM after 6 to 12 hrs by Western blot analysis; type: functional, cell-based; settings: time 6-12 hrs
HCT-116 [27] = assay: Induction of apoptosis in human HCT-116 cells assessed as increase in p53 protein expression at 0.5 to 5 uM after 24 hrs by Western blot analysis; type: functional, cell-based; settings: dose 0.5-5 µM

## CNc1nc(C)c(-c2nc(Nc3cccc(N4CCN5CCC4CC5)c3)ncc2C)s1
[1]
  GI50: 1.5 µM
Homo sapiens [2]
  Ratio Ki: 100
Homo sapiens [3]
  Ratio Ki: > 50
[4]
  inhibition: Active
[5]
  inhibition: Active
HT-29
  GI50: 2.1 µM
MDA-MB-468
  GI50: 1.46 µM
MIA PaCa-2
  GI50: 1.07 µM
A2780 [6]
  viability at 0.5 µM: 88.3%
A2780 [7]
  Activity: 3.6%
A2780 [8]
  Activity: 1.9%
A2780 [9]
  viability at 1 µM: 74.4%
A2780 [10]
  Activity: 13.1%
A2780 [11]
  viability at 2 µM: 67.9%
A2780 [12]
  Activity: 15.5%
A2780 [13]
  Activity: 2.5%
A2780 [14]
  Activity: 24.65%
A2780 [15]
  Activity: 2%
A2780 [16]
  Activity: 6.5%
A2780 [17]
  Activity: 50.5%
A2780 [18]
  Activity: 8.3%
A2780 [19]
  Activity: 56.5%
A2780 [20]
  Activity: 10.8%
A2780 [21]
  Activity: 23.5%
[22]
  inhibition: Dose-Dependent Effect
A2780 [23]
  Activity: Dose-Dependent Effect
A2780 [24]
  Activity: Dose-Dependent Effect
A2780 [25]
  Activity: Active
HCT-116 [26]
  Activity: Active
HCT-116 [27]
  Activity: Active
